Inconclusive results are not listed.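 The calls were made as follows, unless noted: active = growth inhibition above 25% in both replicates, a cutoff set 3 SD above the mean; inconclusive = above 25% in only one replicate; inactive = the rest.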
Tests used:
[1] = OD615 S. cerevisiae growth inhibition, permissive medium, pilot counter-assay, permissive growth control for S. cerevisiae lifespan shortening project (AID 705); details: OD615, 24 h, at 10 µM, hits give high values
Summary of the method: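 Timing: 24 h exposure, 30 °C / Material: Saccharomyces cerevisiae strain carrying genetically modified DeaD replicative-lifespan system / Signal: OD at 615 nm / Compound: 10 µM single dose, 0.25% DMSO / Medium: SC raffinose/galactose permissive medium / Evaluation: reduction in yeast growth (OD615)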

[2] = Restrictive medium S. cerevisiae growth inhibition, OD615, pilot screen of yeast lifespan reduction project, restrictive growth control (AID 706;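 active = growth inhibition above a set limit, 3 SD over mean compound inhibition, in both replicates, cut at about 43% in these data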;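 also: modified DeaD lifespan yeast strain shifted to restrictive glucose medium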); details: OD615, 48 h, at 10 µM, hits give high values
Summary of the method: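 System: Engineered S. cerevisiae DeaD strain | Detection: OD615 | Buffer or medium: CSMM-D glucose medium | Doses: 10 µM compound, 0.25% DMSO | Timing: 4 h pre-growth plus 48 h compound exposure, 30 °C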

[3] = viability gain of MRP-1-high H69AR cells under doxorubicin, pilot screen, MRP-1 activator project, CellTiter-Glo, duplicate (AID 807;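 active = viability increase at or above a cutoff of the median across tested compounds plus 3 SD, cut at about 8.5% in these data, passing the limit was not always enough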;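 also: compound pretreatment 18-22 h then 72 h combined with doxorubicin; 0% = doxorubicin alone and 100% = vehicle without doxorubicin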); details: H69AR viability with doxorubicin, CellTiter-Glo luminescence; at 10 µM; hits give high values
[4] = growth suppression of beta-catenin knockout HCT116, pilot screen, human colon tumor cells (AID 823;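 active = cell viability at or below a set limit in both duplicate runs, the limit being the all-compound median minus 4 SD, cut at about 23% in these data, passing the limit was not always enough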;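 also: 0% = wells killed by 20 µM Hyamine and 100% = untreated DMSO cell wells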); details: CellTiter-Glo, 60 h, at 10 µM, hits give low values
[5] = growth suppression of PTEN-deleted HCT116, pilot screen, cell-based, HCT116 clonal line, CellTiter-Glo (AID 824;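 active = viability at or below 27.92% in each of two runs, the all-compound median minus 4 SD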;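 also: 0% = 20 µM Hyamine control and 100% = vehicle cell control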); details: 60 h, at 10 µM, hits give low values
[6] = inhibitors of the yeast RAM network, pilot screen, dse1pr::URA3 reporter, 5-FOA selection (AID 869;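 active = inhibition over a set limit, the all-compound mean plus 3 SD, in both replicate runs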;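 also: 0% = DMSO wells with no growth and 100% = 10 µM 1-NA-PP1 with full growth; RAM network block rescues cells from 5-FOA so hits raise OD615 growth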); details: S. cerevisiae dse1pr::URA3 5-FOA growth, OD615, 2 d; at 10 µM; hits give high values; strain carries analog-sensitive mutant Cbk1 kinase
[7] = RAM signaling pathway blockade in yeast – S. cerevisiae, Pdr1DBD-CYC8 efflux-inhibited sensitized strain, primary screen (AID 1298;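 active = RAM network inhibition above 8.4% in each of two replicates, 3 SD over the compound average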;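 also: 0% = DMSO untreated cells without growth and 100% = 10 µM 1-NA-PP1 full growth; higher means more yeast growth rescued from 5-FOA killing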); details: S. cerevisiae cbk1-as DSE1-URA3 strain, 5-FOA growth OD615, 2 d; at 50 µM; hits give high values

COc1ccc(-c2nnc(SCC(=O)NC(C)c3ccccc3)o2)cc1OC (stereo not drawn)
inactive: growth inhibition [1] -1.92% | growth inhibition [2] -14.2% | viability increase [3] -1.24% | viability [4] 106% | viability [5] 96% | inhibition [6] 1.04% | RAM network inhibition [7] 1.77%

O=C(C1CCC(=O)N1Cc1cccnc1)N1CCN(c2ccc(F)cc2)CC1 (stereo not drawn)
inactive: growth inhibition [1] -0.085% | growth inhibition [2] -9.05% | viability increase [3] -2.73% | viability [4] 90.1% | viability [5] 88.4% | inhibition [6] 0.585% | RAM network inhibition [7] 5.89%

CC1(C)NC(C)(C)c2nonc2/C1=N\O
inactive: growth inhibition [1] -15.2% | growth inhibition [2] -9.79% | viability increase [3] 0.39% | viability [4] 99.3% | viability [5] 102% | inhibition [6] 1.34% | RAM network inhibition [7] -0.43%

Cc1ccc(Cn2c3ccccc3c3cn[nH]c(=O)c32)cc1
inactive: growth inhibition [1] -15.7% | growth inhibition [2] -24.6% | viability increase [3] -3.48% | viability [4] 101% | viability [5] 91.1% | inhibition [6] 2.17% | RAM network inhibition [7] 3.88%

COCCCNc1ncnc2nc[nH]c12
inactive: growth inhibition [1] 4.6% | growth inhibition [2] -1.01% | viability increase [3] 1.43% | viability [4] 104% | viability [5] 104% | inhibition [6] 0.885% | RAM network inhibition [7] 1.74%

CCc1nc2oc(C(=O)c3ccccc3)c(N)c2c2c1COC(C)(C)C2
inactive: growth inhibition [1] -10.5% | growth inhibition [2] -9.15% | viability increase [3] -4.48% | viability [4] 81.6% | viability [5] 80.1% | inhibition [6] 0.79% | RAM network inhibition [7] 0.85%

Cc1cc(NC(=O)CSc2nc3c([nH]c4ccccc43)c(=O)n2-c2cccc(C(F)(F)F)c2)no1
inactive: growth inhibition [1] -8.72% | growth inhibition [2] -3.21% | viability increase [3] -4.01% | viability [4] 75.1% | viability [5] 66.7% | inhibition [6] 2.41% | RAM network inhibition [7] 1.08%

Cc1cccc(N2CCN(C(=O)C3CCCN(S(=O)(=O)c4cccc5cccnc45)C3)CC2)c1C (stereo not drawn)
inactive: growth inhibition [1] -6.73% | growth inhibition [2] 12.1% | viability increase [3] -4.58% | viability [4] 30.5% | viability [5] 35.8% | inhibition [6] 1.32% | RAM network inhibition [7] 1%

O=C(Cn1cc2c(n1)CCCC2)NCC1CCCO1 (stereo not drawn)
inactive: growth inhibition [1] -2.07% | growth inhibition [2] 3.85% | viability increase [3] 0.41% | viability [4] 103% | viability [5] 95.9% | inhibition [6] 1.89% | RAM network inhibition [7] 4.01%

O=C(NCCC1=CCCCC1)C1CCCN(S(=O)(=O)c2cccnc2)C1 (stereo not drawn)
inactive: growth inhibition [1] -1.48% | growth inhibition [2] 3.42% | viability increase [3] 0.1% | viability [4] 95.8% | viability [5] 101% | inhibition [6] 1.75% | RAM network inhibition [7] 1.4%

O=C(Nc1ccc(N2CCCC2)c(Cl)c1)c1ccco1
inactive: growth inhibition [1] -2.11% | growth inhibition [2] 8.76% | viability increase [3] 0.68% | viability [4] 91.5% | viability [5] 89.1% | inhibition [6] 1.51% | RAM network inhibition [7] 0.62%

CCCCn1c(C(C)NC(=O)CC)nc2ccccc21 (stereo not drawn)
inactive: growth inhibition [1] -12.9% | growth inhibition [2] -3.19% | viability increase [3] -3.16% | viability [4] 92.2% | viability [5] 92.7% | inhibition [6] 0.01% | RAM network inhibition [7] -0.63%

COc1ccc(C2C(C(=O)N3CCCCC3)c3ccccc3C(=O)N2C)cc1 (stereo not drawn)
inactive: growth inhibition [1] -2.93% | growth inhibition [2] -8.27% | viability increase [3] -2.9% | viability [4] 92.3% | viability [5] 91.2% | inhibition [6] 0.375% | RAM network inhibition [7] 2.69%

CCCCN(C)CCNC(=O)Cn1c(=O)sc2ccccc21
inactive: growth inhibition [1] -0.71% | growth inhibition [2] 4.21% | viability increase [3] -2.43% | viability [4] 99% | viability [5] 96.6% | inhibition [6] 1.31% | RAM network inhibition [7] 5.27%

CCN(CC)c1ccc(NC(=O)Cn2cc3c(n2)CCC(C)C3)c(C)c1 (stereo not drawn)
inactive: growth inhibition [1] 2.12% | growth inhibition [2] 1.57% | viability increase [3] 2.97% | viability [4] 80.4% | viability [5] 76.2% | inhibition [6] 0.835% | RAM network inhibition [7] -1.78%

OCCN1CCN(Cc2cccc(Oc3ccc(Cl)cc3)c2)CC1
inactive: growth inhibition [1] -4.24% | growth inhibition [2] -1.81% | viability increase [3] -3.74% | viability [4] 63.2% | viability [5] 73.1% | inhibition [6] 2.6% | RAM network inhibition [7] -0.21%

Cc1c(C(=O)NCc2ccc3c(c2)OCO3)oc2ccc(S(=O)(=O)N3CCC(C)CC3)cc12
inactive: growth inhibition [1] -11.5% | growth inhibition [2] -16.7% | viability increase [3] 0.73% | viability [4] 74.7% | viability [5] 73% | inhibition [6] 2.39% | RAM network inhibition [7] 11.2%

Cc1cccc(CCNC(=O)CN(C)S(=O)(=O)c2ccc3c(c2)c(=O)n(C)c(=O)n3C)c1
inactive: growth inhibition [1] -12.1% | growth inhibition [2] -22.2% | viability increase [3] -0.92% | viability [4] 102% | viability [5] 90.4% | inhibition [6] 1.75% | RAM network inhibition [7] 2.91%

CCOC(=O)c1cnc2nc[nH]n2c1=O
inactive: growth inhibition [1] 1.53% | growth inhibition [2] 11.7% | viability increase [3] 2.64% | viability [4] 104% | viability [5] 103% | inhibition [6] 0.33% | RAM network inhibition [7] -0.24%

O=C(O)c1c2c(nc3ccc(S(=O)(=O)N4CCC(C(=O)N5CCCCC5)CC4)cc13)CCCC2
inactive: growth inhibition [1] -3.06% | growth inhibition [2] -3.51% | viability increase [3] 0.51% | viability [4] 97.3% | viability [5] 92.8% | inhibition [6] 0.79% | RAM network inhibition [7] 1.98%

Cn1c(=O)c2c(SCC(=O)N3CCN(c4ccccc4)CC3)nc(C3CC3)nc2n(C)c1=O
inactive: growth inhibition [1] 10.6% | growth inhibition [2] -3.49% | viability increase [3] -2.93% | viability [4] 82.5% | viability [5] 79.8% | inhibition [6] 3.71% | RAM network inhibition [7] 6.69%

Cc1ccccc1-c1nnc(SCC(=O)Nc2ccc3c(c2)OCCO3)n1N
inactive: growth inhibition [1] -1.12% | growth inhibition [2] 10.1% | viability increase [3] -2.18% | viability [4] 96.7% | viability [5] 91.7% | inhibition [6] 0.6% | RAM network inhibition [7] -0.27%

CCc1nccn1S(=O)(=O)c1ccc2ccccc2c1
inactive: growth inhibition [1] 0.77% | growth inhibition [2] -2.31% | viability increase [3] -1.22% | viability [4] 102% | viability [5] 103% | inhibition [6] 0.7% | RAM network inhibition [7] 3.49%

COc1ccc(OC)c(NC2c3ccccc3C(=O)N2Cc2ccc3c(c2)OCO3)c1 (stereo not drawn)
inactive: growth inhibition [1] -0.33% | growth inhibition [2] -3.93% | viability increase [3] -0.47% | viability [4] 98% | viability [5] 90% | inhibition [6] 0.2% | RAM network inhibition [7] 5.4%

Reference: PubChem BioAssay
